Key:
Cathepsin B = Cathepsin B (Bos taurus, UniProt P07688); test: Inhibition of alpha-keto esters towards cathepsin B at pH 5.2
Procedure, shortened: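 Bovine cathepsin B in 20 mM sodium acetate pH 5.2, 0.5 mM dithiothreitol, 2% DMSO. Substrate Bz-Phe-Val-Arg-p-nitroanilide; p-nitroaniline release followed at 405 nm. Ki reported.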

Calpain 1 = Calpain 1 (Homo sapiens, UniProt P07384); test: Inhibitory activity of alpha-keto esters towards calpain 1 at pH 8.0.; assay type: protein-complex assay
Procedure, shortened: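 Calpain I purified from human erythrocytes; calpain II from rabbit muscle. Buffer: 25 mM Tris pH 8.0, 1 mM β-mercaptoethanol, 10 mM CaCl2, up to 5% DMSO. Substrate: Suc-Leu-Tyr-AMC at 1–3 mM, 70 nM final enzyme, started with enzyme. AMC fluorescence read at ex 380 / em 460 nm. Initial rates taken at 30–60 s at room temperature, with five or more inhibitor levels and two substrate levels. Ki from Dixon plots, triplicates.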

Rattus norvegicus = organism: Rattus norvegicus; test: Inhibitory potency against rat platelet membrane permeability at pH 7.35; assay type: functional
Procedure, shortened: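 Rat platelets from cardiac-puncture blood (citrate-EDTA), gel-filtered in HEPES-Tyrode's pH 7.35, at 10^7/mL. Preincubated 5 min at room temperature with inhibitor from DMSO stocks (2% DMSO), then given 1 μM A23187 plus 2 mM Ca for 5 min. Pellets run on SDS-PAGE and western blotted for spectrin. Densitometry of the 150/155-kDa breakdown doublet gives IC50.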

Papain = biological target: T1, Papain (Carica papaya, UniProt P00784); test: Inhibitory activity of alpha-ketoesters towards papain at pH 6.0
T1 sequence (P00784 whole entry): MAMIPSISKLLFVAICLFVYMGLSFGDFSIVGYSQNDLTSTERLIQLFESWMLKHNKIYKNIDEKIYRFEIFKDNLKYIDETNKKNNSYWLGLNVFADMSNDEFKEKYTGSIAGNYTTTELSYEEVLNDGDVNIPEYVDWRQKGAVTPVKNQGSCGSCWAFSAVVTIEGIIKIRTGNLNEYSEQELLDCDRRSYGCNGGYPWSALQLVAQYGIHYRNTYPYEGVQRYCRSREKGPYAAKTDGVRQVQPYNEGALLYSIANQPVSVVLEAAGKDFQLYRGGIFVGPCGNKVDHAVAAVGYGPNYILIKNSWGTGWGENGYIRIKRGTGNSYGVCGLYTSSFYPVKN
Procedure, shortened: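 Papain in 100 mM K3PO4, 1 mM EDTA, 2.5 mM cysteine, pH 6.0, 2% DMSO. Substrate Bz-Arg-p-nitroanilide; p-nitroaniline release read at 405 nm. Ki reported.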

Chain of Calpain 1 (P04632 whole entry): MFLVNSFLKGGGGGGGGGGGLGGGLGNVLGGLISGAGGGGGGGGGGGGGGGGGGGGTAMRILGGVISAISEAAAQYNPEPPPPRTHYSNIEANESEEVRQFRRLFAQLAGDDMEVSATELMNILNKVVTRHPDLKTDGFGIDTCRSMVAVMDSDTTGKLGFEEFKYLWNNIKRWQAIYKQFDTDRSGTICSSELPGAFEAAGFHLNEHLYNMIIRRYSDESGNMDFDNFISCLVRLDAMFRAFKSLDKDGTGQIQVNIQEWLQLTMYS
Chain of Calpain 1 (P07384 whole entry): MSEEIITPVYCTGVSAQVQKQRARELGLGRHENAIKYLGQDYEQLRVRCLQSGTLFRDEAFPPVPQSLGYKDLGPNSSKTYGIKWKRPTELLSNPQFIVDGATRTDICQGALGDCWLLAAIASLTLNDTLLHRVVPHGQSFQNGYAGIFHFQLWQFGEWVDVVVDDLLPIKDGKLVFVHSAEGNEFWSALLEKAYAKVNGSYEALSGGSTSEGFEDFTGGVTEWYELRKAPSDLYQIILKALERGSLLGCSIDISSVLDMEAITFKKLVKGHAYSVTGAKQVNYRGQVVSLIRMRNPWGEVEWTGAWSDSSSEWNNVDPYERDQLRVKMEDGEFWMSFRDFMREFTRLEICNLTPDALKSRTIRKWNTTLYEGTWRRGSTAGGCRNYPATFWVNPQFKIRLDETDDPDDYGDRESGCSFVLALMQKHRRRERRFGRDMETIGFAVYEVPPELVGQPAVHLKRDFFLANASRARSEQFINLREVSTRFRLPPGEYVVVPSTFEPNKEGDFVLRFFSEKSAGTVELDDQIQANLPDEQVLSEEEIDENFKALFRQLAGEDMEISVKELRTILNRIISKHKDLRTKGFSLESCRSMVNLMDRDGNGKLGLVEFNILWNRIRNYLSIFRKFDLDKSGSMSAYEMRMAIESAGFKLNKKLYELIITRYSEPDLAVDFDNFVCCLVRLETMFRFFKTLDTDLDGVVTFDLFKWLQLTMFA

Structure (SMILES)	Ki (Cathepsin B) [µM]	Ki (Calpain 1) [µM]	IC50 (Rattus norvegicus) [µM]	Ki (Papain) [µM]
CCOC(=O)C(=O)C(CC)NC(=O)C(CC(C)C)NC(=O)CCCCc1ccccc1 (configuration not stated)	7.5	–	–	–
CCC(NC(=O)C(CC(C)C)NC(=O)OCc1ccccc1)C(=O)C(=O)OCc1ccccc1 (configuration not stated)	4	9.5	100	40
CCC(NC(=O)C(CC(C)C)NC(=O)OCc1ccccc1)C(=O)C(=O)NCCCCc1ccccc1 (configuration not stated)	1.2	0.32	–	–
CCC(NC(=O)C(CC(C)C)NC(=O)OCc1ccccc1)C(=O)C(=O)NCC(C)C (configuration not stated)	4	4	28	–
CCOC(=O)C(=O)C(CC)NC(=O)C(CC(C)C)NS(=O)(=O)c1ccc2ccccc2c1 (configuration not stated)	19	–	–	–
CCCCCCCCCCNC(=O)C(=O)C(CC)NC(=O)C(CC(C)C)NC(=O)OCc1ccccc1 (configuration not stated)	5	–	–	–
CCC(NC(=O)C(CC(C)C)NC(=O)OCc1ccccc1)C(=O)C(=O)NCC(C)c1ccccc1 (configuration not stated)	–	0.32	27	–
CCOC(=O)C(=O)C(CC)NC(=O)C(CC(C)C)NC(=O)OCC(C)C (configuration not stated)	0.4	–	> 300	–
CCCCC(NC(=O)C(CC(C)C)NC(=O)OCc1ccccc1)C(=O)C(=O)OCC (configuration not stated)	20	7	150	190
CCCCCCCNC(=O)C(=O)C(CC)NC(=O)C(CC(C)C)NC(=O)OCc1ccccc1 (configuration not stated)	14	0.096	–	–
CCC(C)NC(=O)C(=O)C(CC)NC(=O)C(CC(C)C)NC(=O)OCc1ccccc1 (configuration not stated)	0.5	2	–	–
CCCNC(=O)C(=O)C(Cc1ccccc1)NC(=O)C(CC(C)C)NC(=O)OCc1ccccc1 (configuration not stated)	3	15	31	–
COC(=O)C(=O)C(Cc1ccccc1)NC(=O)C(CC(C)C)NC(=O)OCc1ccccc1 (configuration not stated)	> 100	–	–	–
CC(C)CC(NC(=O)OCc1ccccc1)C(=O)NC(Cc1ccccc1)C(=O)C(N)=O (configuration not stated)	32	1	–	–
CCCNC(=O)C(=O)C(CC)NC(=O)C(CC(C)C)NC(=O)OCc1ccccc1 (configuration not stated)	8	–	70	–
CCCC(NC(=O)C(CC(C)C)NC(=O)OCc1ccccc1)C(=O)C(=O)NCC (configuration not stated)	3.3	0.21	40	–
CC(C)CC(NC(=O)OCc1ccccc1)C(=O)NC(Cc1ccccc1)C(=O)C(=O)O (configuration not stated)	4.5	0.0085	100	7
CCN(CC)C(=O)C(=O)C(Cc1ccccc1)NC(=O)C(CC(C)C)NC(=O)OCc1ccccc1 (configuration not stated)	–	76	–	–
CCOC(=O)C(=O)C(Cc1ccc(Cl)cc1)NC(=O)C(CC(C)C)NC(=O)OCc1ccccc1 (configuration not stated)	50	< 4	–	150

Structure (SMILES)	Ki (Cathepsin B) [µM]	Ki (Calpain 1) [µM]	IC50 (Rattus norvegicus) [µM]	Ki (Papain) [µM]
CCOC(=O)C(=O)C(CCSC)NC(=O)C(CC(C)C)NC(=O)OCc1ccccc1 (configuration not stated)	55	1	–	140
CCC(NC(=O)C(CC(C)C)NC(=O)OCc1ccccc1)C(=O)C(=O)NCCc1ccccc1 (configuration not stated)	1.3	0.2	50	38
CCCCOC(=O)C(=O)C(Cc1ccccc1)NC(=O)C(CC(C)C)NC(=O)OCc1ccccc1 (configuration not stated)	15	5	–	15
CCC(NC(=O)C(CC(C)C)NC(=O)OCc1ccccc1)C(=O)C(=O)OC (configuration not stated)	17	–	280	–
CCOC(=O)C(=O)C(CC)NC(=O)C(CC(C)C)NC(=O)C(c1ccccc1)c1ccccc1 (configuration not stated)	–	0.1	> 100	–
CCOC(=O)C(=O)C(CC)NC(=O)C(CC(C)C)NC(=O)CCc1ccccc1 (configuration not stated)	23	40	20	–
CCCC(NC(=O)C(CC(C)C)NC(=O)OCc1ccccc1)C(=O)C(N)=O (configuration not stated)	–	0.069	–	–
CCC(NC(=O)C(CC(C)C)NC(=O)OCc1ccccc1)C(=O)C(=O)NCC1CCCCC1 (configuration not stated)	–	0.68	66	–
CCCC(NC(=O)C(CC(C)C)NC(=O)OCc1ccccc1)C(=O)C(=O)OCC (configuration not stated)	25	1.4	100	150
CCOC(=O)C(=O)C(CC)NC(=O)C(CC(C)C)NC(=O)OCc1ccccc1 (configuration not stated)	30	4.5	300	220
CCC(NC(=O)C(CC(C)C)NC(=O)OCc1ccccc1)C(=O)C(=O)NCc1ccccc1 (configuration not stated)	1.3	0.2	50	38
CCOC(=O)C(=O)C(CC)NC(=O)C(CC(C)C)NC(=O)CCCc1ccccc1 (configuration not stated)	23	–	20	–
CCC(NC(=O)C(CC(C)C)NC(=O)OCc1ccccc1)C(=O)C(=O)O (configuration not stated)	1.5	0.075	100	13.5
CCC(NC(=O)C(CC(C)C)NC(=O)OCc1ccccc1)C(=O)C(=O)NCCCc1ccccc1 (configuration not stated)	0.2	0.8	100	–
CCC(=O)C(=O)[C@H](CC)NC(=O)[C@H](CC(C)C)NC(=O)[C@H](CC(C)C)NC(=O)OCc1ccccc1	22	1.8	40	–
CCOC(=O)C(=O)[C@H](Cc1ccccc1)NC(=O)[C@H](CC(C)C)NC(=O)[C@H](CC(C)C)NC(=O)OCc1ccccc1	42	1.4	–	15
CCOC(=O)C(=O)[C@H](CC)NC(=O)[C@H](CC(C)C)NC(=O)[C@H](CC(C)C)NS(=O)(=O)c1ccc(C)cc1	69	33	30	–
CCOC(=O)C(=O)[C@H](CC)NC(=O)[C@H](CC(C)C)NC(=O)[C@H](CC(C)C)NS(=O)(=O)c1ccc2ccccc2c1	25	16	100	–
CCOC(=O)C(=O)[C@H](CC)NC(=O)[C@H](CC(C)C)NC(=O)[C@H](CC(C)C)NC(=O)c1ccc2ccccc2c1	–	1.3	78	–

Structure (SMILES)	Ki (Cathepsin B) [µM]	Ki (Calpain 1) [µM]	IC50 (Rattus norvegicus) [µM]	Ki (Papain) [µM]
CC(C)CC(NC(=O)OCc1ccccc1)C(=O)NC(Cc1ccccc1)C(=O)C(=O)OCc1ccccc1 (configuration not stated)	45	3.4	–	45
CCNC(=O)C(=O)C(CC)NC(=O)C(CC(C)C)NC(=O)OCc1ccccc1 (configuration not stated)	2.4	0.25	100	93
CCCCCCCCNC(=O)C(=O)C(CC)NC(=O)C(CC(C)C)NC(=O)OCc1ccccc1 (configuration not stated)	2.6	0.32	200	–
CCC(NC(=O)C(CC(C)C)NC(=O)OCc1ccccc1)C(=O)C(N)=O (configuration not stated)	3.4	0.28	89	190
CCC(NC(=O)C(CC(C)C)NC(=O)OCc1ccccc1)C(=O)C(=O)NCC(c1ccccc1)c1ccccc1 (configuration not stated)	3	0.16	–	–
CCC(NC(=O)C(CC(C)C)NC(=O)OCc1ccccc1)C(=O)C(=O)N(CC)CC (configuration not stated)	270	–	–	–
CCCCCCCCCNC(=O)C(=O)C(CC)NC(=O)C(CC(C)C)NC(=O)OCc1ccccc1 (configuration not stated)	150	0.12	–	–
CCOC(=O)C(=O)C(CC)NC(=O)C(CC(C)C)NC(=O)C(CC)Oc1ccccc1 (configuration not stated)	14	20	22	–
CC(C)CC(NC(=O)OCc1ccccc1)C(=O)NC(Cc1ccccc1)C(=O)C(=O)NCCc1ccccc1 (configuration not stated)	9.3	0.052	100	100
CCOC(=O)C(=O)C(CC)NC(=O)C(CC(C)C)NC(=O)CCC(C)Cc1ccccc1 (configuration not stated)	24	–	–	–
CCCCOC(=O)C(=O)C(CC)NC(=O)C(CC(C)C)NC(=O)OCc1ccccc1 (configuration not stated)	4	1.8	28	10
CCC(NC(=O)C(CC(C)C)NC(=O)OCc1ccccc1)C(=O)C(=O)N(CC)Cc1ccccc1 (configuration not stated)	> 400	–	–	–
CCOC(=O)C(=O)C(Cc1ccccc1)NC(=O)C(CC(C)C)NC(=O)OCc1ccccc1 (configuration not stated)	340	1.8	200	75
CC(C)CC(NC(=O)OCc1ccccc1)C(=O)NC(Cc1ccccc1)C(=O)C(=O)NCc1ccccc1 (configuration not stated)	4.6	–	> 300	–
CCNC(=O)C(=O)C(Cc1ccccc1)NC(=O)C(CC(C)C)NC(=O)OCc1ccccc1 (configuration not stated)	6	0.2	22	45
CCC(NC(=O)C(CC(C)C)NC(=O)OCc1ccccc1)C(=O)C(=O)N(Cc1ccccc1)Cc1ccccc1 (configuration not stated)	31	> 5	–	–
CCCCNC(=O)C(=O)C(Cc1ccccc1)NC(=O)C(CC(C)C)NC(=O)OCc1ccccc1 (configuration not stated)	3	0.5	38	–
CC(C)CNC(=O)C(=O)C(Cc1ccccc1)NC(=O)C(CC(C)C)NC(=O)OCc1ccccc1 (configuration not stated)	4	0.08	22	–
CCCCNC(=O)C(=O)C(CC)NC(=O)C(CC(C)C)NC(=O)OCc1ccccc1 (configuration not stated)	13	0.2	35	93

From ChEMBL document CHEMBL1126888, “Peptide alpha-keto ester, alpha-keto amide, and alpha-keto acid inhibitors of calpains and other cysteine proteases” (J Med Chem, 1993)
